A selection: hits, their analogues and other compounds. The true share with any hit is near 3.3%.
ABCB1 block = human ABCB1 inhibition, ABCG2 as counter-screen. P08183. CCRF-Adr cells, JC-1 efflux, flow cytometry. inhibition, % at 6.6 µM. actives 0.067% (n = 190,000). AID 1326; in the data active = inhibition above about 40%;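 also: 0% = vehicle and 100% = reference inhibitor; higher value means more JC-1 retained so stronger ABCB1 efflux block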
Target sequence (P08183 whole entry, looked up): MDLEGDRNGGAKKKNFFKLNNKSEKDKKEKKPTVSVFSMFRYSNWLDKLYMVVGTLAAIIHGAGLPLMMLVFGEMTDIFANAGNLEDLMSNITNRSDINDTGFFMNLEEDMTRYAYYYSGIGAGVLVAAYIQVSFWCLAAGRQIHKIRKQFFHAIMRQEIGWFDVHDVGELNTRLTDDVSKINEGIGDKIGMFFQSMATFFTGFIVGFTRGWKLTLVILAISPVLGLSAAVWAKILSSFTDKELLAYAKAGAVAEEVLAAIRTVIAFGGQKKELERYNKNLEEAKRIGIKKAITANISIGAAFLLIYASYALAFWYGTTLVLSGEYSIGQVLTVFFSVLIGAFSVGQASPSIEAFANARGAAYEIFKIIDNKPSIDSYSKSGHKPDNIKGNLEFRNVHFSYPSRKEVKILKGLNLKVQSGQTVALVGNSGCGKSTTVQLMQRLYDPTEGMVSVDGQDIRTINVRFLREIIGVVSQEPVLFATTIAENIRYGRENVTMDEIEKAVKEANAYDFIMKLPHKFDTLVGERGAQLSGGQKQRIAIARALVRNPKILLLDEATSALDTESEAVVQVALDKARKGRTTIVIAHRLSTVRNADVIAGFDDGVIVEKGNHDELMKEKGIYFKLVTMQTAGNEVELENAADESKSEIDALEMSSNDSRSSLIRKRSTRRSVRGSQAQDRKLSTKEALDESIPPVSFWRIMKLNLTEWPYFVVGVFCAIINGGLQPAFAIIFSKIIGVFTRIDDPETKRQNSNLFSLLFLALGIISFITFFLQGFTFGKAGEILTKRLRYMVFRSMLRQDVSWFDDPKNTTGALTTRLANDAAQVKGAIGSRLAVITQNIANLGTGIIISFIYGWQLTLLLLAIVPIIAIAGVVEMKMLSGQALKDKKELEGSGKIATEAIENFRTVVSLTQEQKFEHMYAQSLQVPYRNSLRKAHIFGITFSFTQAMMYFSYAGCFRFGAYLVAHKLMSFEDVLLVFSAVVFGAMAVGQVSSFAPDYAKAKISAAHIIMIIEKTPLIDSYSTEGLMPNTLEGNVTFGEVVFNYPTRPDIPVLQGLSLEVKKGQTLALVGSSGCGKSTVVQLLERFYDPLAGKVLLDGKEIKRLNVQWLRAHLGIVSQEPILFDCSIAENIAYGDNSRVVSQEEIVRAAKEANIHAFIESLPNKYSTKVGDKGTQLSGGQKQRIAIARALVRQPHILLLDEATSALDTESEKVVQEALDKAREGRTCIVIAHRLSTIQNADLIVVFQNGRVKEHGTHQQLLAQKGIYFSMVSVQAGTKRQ
ABCG2 block = human ABCG2 inhibition, ABCB1 as counter-screen. Q9UNQ0. IgMXP3 cells, JC-1 efflux, flow cytometry. inhibition, % at 6.6 µM. actives 0.1% (n = 190,000). AID 1325;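 active = inhibition above 80%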;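 also: 0% = DMSO and 100% = nicardipine control wells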
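Read-out basis: Efflux inhibition in percent versus controls | Test system: ABCG2 IgMXP3 and barcoded ABCB1 CCRF-Adr cell mix | Quantity: 3 million cells/mL in well | Schedule: 10 min at 25 °C | Control set: Nicardipine as high control, DMSO as low control | Reagent: JC-1 as fluorescent efflux pump substrate | Signal: Flow cytometry of retained JC-1 fluorescence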
KCC2 mod = KCC2 (human) Cl- transport modulation; Q9H2X9; KCC2 cells, thallium flux FluoZin-2 fluorescence; B-score of Tl+ flux slope (higher = more flux/activation; lower = inhibition) at 10 µM; actives 2.2% (n = 190,000); AID 1456;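 active = thallium flux slope and its plate-corrected score both differing from the plate sample mean at a set confidence after two filtering rounds, in either direction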;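 also: slope of fluorescence scaled to starting intensity during 10 to 20 s after thallium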
PMI act hi M6P = PMI (human) activation, high substrate. P34949. coupled PMI enzyme assay, resazurin fluorescence, 20 min; stronger effect = higher value; 1 = untreated enzyme, 0 = substrate-free blank. activation factor at 20 µM. actives 0.34% (n = 190,000). AID 1216;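 active = activation factor of 2 or more at 20 µM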
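Material: human phosphomannose isomerase with PGI, G6PDH, diaphorase coupling enzymes. Quantity: 15 ng/mL PMI. Medium: HEPES pH 7.4 buffer with MgCl2 and Tween-20. Reagent: Near-saturating mannose-6-phosphate, 1.0 mM. Compound: 20 µM single dose. Times: enzyme reaction with compound 20 min at room temperature. Detection: resorufin fluorescence at Ex 544/Em 590 nm.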
PMI act = activators of human phosphomannose isomerase; activation factor at 20 µM; purified human PMI, coupled resazurin fluorescence, 20 min; stronger effect = higher value; 1 = vehicle control, 0 substrate-free wells; actives 0.005% (n = 190,000);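 active = activation factor of 2 or more at 20 µM, relative to plate controls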
ROMK mod = human ROMK K+ channel modulation, primary screen | P48048 | Tet-inducible ROMK, thallium flux fluorescence; actives lie on both sides | B-score at 10 µM | actives 2% (n = 130,000) | AID 1918;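 active = signal ratio slope over the read window, or its plate-corrected B-score, at least 3 SD from the plate mean, either direction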;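 also: B-score of the F/F0 ratio slope over 7 to 12 s after thallium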
ROMK hit retest = confirmation of human ROMK potassium channel modulators; ROMK thallium flux, fluorescence ratio; stronger effect = lower value; normalized thallium flux (F/F0 slope) at 10 µM; actives 54% (n = 3,000); shares compounds with ROMK mod;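 active = Flux at 10 µM at least 3 SD below or above vehicle control mean in one or both replicates; inconclusive = no clear call, values can overlap the other calls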
* = called active by the depositor; i = inactive; u = inconclusive; x = not tested or not shown.

SMILES	ABCB1 block	ABCG2 block	KCC2 mod	PMI act hi M6P	PMI act	ROMK mod	ROMK hit retest
CCc1ccc(C2C3=C(CC(C)(C)CC3=O)Nc3c2c(=O)[nH]c2nc(C)nn32)cc1 (configuration not stated)	0	2	-0.9	1.1	1.1	-0.058	x
CCOC(=O)c1ccc(NC(=O)COC)cc1	0	0	x	1	1	x	x
O=C(Cc1n[nH]c(=O)c2ccccc12)OCC(=O)c1ccc2c(c1)OCCO2	1	3	0.4	0.9	1	3.6*	0.083
CCC1Oc2ccc(C)cc2N(CC(=O)N(Cc2ccc(C)o2)C2CCCC2)C1=O (configuration not stated)	7	14	-0.72	1.1	1	-4.3*	0.065*
COCCNC(=O)CNC(=S)N(CCCN1CCOCC1)Cc1cccs1	1	0	-0.18	1.1	1	0.47	x
Cc1cc(C)cc(N=Cc2ccc([N+](=O)[O-])s2)c1	0	-1	-0.016	0.6	0.8	0.23	x
O=C(CSCc1ccc(C(=O)O)cc1)Nc1ccccc1	1	16	-1.2	0.9	0.9	x	x
Cc1cc(C)cc(NC(=O)CSc2nc(CSc3ccc(Cl)cc3)cc(=O)[nH]2)c1	x	x	0.86	x	x	-0.74	x
Cc1ccc(-n2cc(CNC(C)c3cnn(C)c3C)c(-c3ccc(F)cc3)n2)cc1 (configuration not stated)	6	3	0.2	0.9	0.8	-4.1*	0.054*
Cc1[nH]c2ccccc2c1/C=N/NC(N)=S	x	x	-0.69	x	x	-0.4	x
CCCCNc1cc(C)nc(NCc2ccccc2)n1	0	0	0.064	1	1	-4.1*	0.051*
CC(NC(=O)CCc1nnc(CCCc2ccccc2)o1)c1ccccc1 (configuration not stated)	1	2	-0.49	x	x	0.016	x
CC1(C)Cc2nc(Cl)c(C(N)=O)cc2CO1	x	x	-0.1	x	x	-0.65	x
Cc1cc(/C=N/NC(=O)C(=O)NCc2ccccn2)c(C)n1-c1ccccc1	1	12	-1.4	1.1	1	2.7*	0.089
O=C(c1ccc(-n2c(SCc3cccc(F)c3)nc3ccccc3c2=O)cc1)N1CCOCC1	11	15	-1.4	0.8	0.8	-3.4*	0.059*
Cn1nc(C(F)(F)F)c2cc(C(=O)Nc3ccc(C(F)(F)F)cc3)sc21	x	x	0.086	x	x	1.2	x
Cc1cc(/C=C2\Sc3ccccc3N2C)cc(C)[n+]1CC1CCCO1 (configuration not stated)	0	4	i	0.9	1	-4.8*	0.028*
CC(C)c1cc(C(F)(F)F)n2nc(C(=O)Nc3ccc(-n4cnnn4)cc3)cc2n1	x	x	0.31	x	x	x	x
CC(=O)N1CCN(C2=NC(=O)/C(=C\c3cccs3)S2)CC1	0	6	1.1	0.9	1	-6.7*	0.083
N/C(=N/O)c1ccccc1N1CCC(Cc2ccccc2)CC1	0	0	-3.1	0.9	0.8	-4.5*	0.074
Cn1cc(CNC(=O)c2cc(-c3ccccc3)nc3ccc(Br)cc23)cn1	1	-1	0.79	0.9	1	-0.08	x
CC(=O)O[C@]1(C(C)=O)CC[C@H]2[C@@H]3C=C(Cl)C4=CC(=O)CC[C@]4(C)[C@H]3CC[C@@]21C	6	33	-1.1	0.9	1	x	0.075
O=C(CSc1nc2ccccc2s1)Nc1ccc(Cl)c(S(=O)(=O)N2CCOCC2)c1	0	-1	0.45	0.9	0.9	x	x
C=C(c1ccc(OC)cc1)c1ccc(OC)cc1	0	1	-1.1	1.1	1.1	1.9*	0.079
O=c1c2ccccc2nc2n1CCCCN2	0	1	x	1.1	1	x	x
SMILES	ABCB1 block	ABCG2 block	KCC2 mod	PMI act hi M6P	PMI act	ROMK mod	ROMK hit retest
O=C(NCc1ccccc1)c1ccc(CSc2ccccc2)o1	0	5	-3.9	0.8	0.8	-1.5	x
O=C(Nc1ccc2ncccc2c1)c1cc(Cl)ccc1Cl	0	0	-3.8	1.2	1.2	-0.38	x
O=C1CC(Nc2ccccc2)C(=O)N1c1ccc(N2CCOCC2)cc1 (configuration not stated)	1	5	0.3	1	1	0.69	x
CCOc1cc2oc(=O)c3c(c2cc1Cl)CCC3	1	3	0.31	0.9	0.8	0.37	0.086
Cc1c(NC(=O)/C(C#N)=C/c2ccccc2)c(=O)n(-c2ccccc2)n1C	0	2	-0.14	0.9	1	-2.9*	0.051*
Fc1ccc(-c2onc3ccc(C4OCCO4)cc23)cc1	1	7	0.6	1	1.1	-0.12	x
CCOC(=O)C1=C(C)NC(C)=C(C(=O)OCC)C1c1sccc1C	3	12	x	0.9	0.9	-5.3*	0.048*
COC(=O)c1cc(C(=O)N2CCN(c3ccccc3OC)CC2)cc([N+](=O)[O-])c1	2	6	-0.046	1	1	-1.3	x
Cc1ccc(S(=O)(=O)N2CCC(=O)N(C(COCc3ccc(Cl)cc3)Cc3ccccc3)CC2)cc1 (configuration not stated)	6	13	-3.3	0.9	0.9	-4.4*	u
Clc1ccc(C2=C3CCCCn4c(-c5ccccc5)c[n+](c43)C2)cc1	1	8	1.1	1.2	1.2	x	0.064*
CCS(=O)(=O)N1Cc2ccccc2CC1C(=O)Nc1nnc(SCc2ccc(F)cc2)s1 (configuration not stated)	0	-2	1.2	0.9	1	-0.41	x
COc1ccccc1-n1c(SCC(=O)N2CCc3ccccc32)nc2c(c1=O)SCC2	-2	-6	-2.6	0.9	0.9	x	0.058*
Cc1ccc(/C=C(\C#N)C(=O)NCCN2CCOCC2)cc1	0	2	0.5	1.1	1.1	-3.2*	0.06*
CCN(c1ccccc1)S(=O)(=O)c1ccc(Cl)c(NC(=O)CN2C(=O)NC3(CCCC3)C2=O)c1	x	x	-0.21	x	x	x	x
Cc1ccc(Cn2nnc3c(=O)n(CC(=O)NCc4ccccc4)cnc32)cc1	0	-1	-4.6	0.9	0.9	2.3*	0.089
Cc1c(CCCN)c2ccccc2n1Cc1ccccc1	1	3	x	x	x	-2.9*	0.05*
CC(C)c1nc2sc3c(=O)[nH]cnc3c2c2c1CCC2	0	0	-0.35	1.1	0.9	2.3	x
CC(C)(C)NC(=O)CN(Cc1cccs1)C(=O)C1COc2ccccc2O1 (configuration not stated)	-1	-3	x	0.9	0.8	x	x
CN(CC1CCCO1)S(=O)(=O)c1ccc(C(=O)Nc2nc(-c3ccccn3)cs2)cc1 (configuration not stated)	1	1	-1.8	1	1	x	0.072
COc1ccc(NC2c3ccccc3C(=O)N2Cc2ccc3c(c2)OCO3)cc1 (configuration not stated)	x	x	-0.52	x	x	x	x
c1ccc(CN(Cc2ccccc2)c2nn[nH]n2)cc1	0	0	x	1.1	1.2	-0.79	x
CN=C1c2c(-c3ccccc3)c3cc(OC)ccc3n2CCN1C	0	2	x	1.1	1	-3.7*	0.067*
